5-HT1A blocker = human 5-HT1a receptor antagonists, primary screen, cell-based, CHO, Ga15 NFAT-bla reporter; 5-hydroxytryptamine receptor 1A (Homo sapiens), P08908; CHO 5-HT1a Ga15 NFAT-bla reporter, antagonist mode; inhibition, % at 10 µM; 62,000 compounds, 0.68% hits;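 active = inhibition above the mean of all tested compounds plus 3 SD, cut at about 43% in these data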;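 also: receptor stimulated by 5-CT agonist at 100 nM near EC80; beta-lactamase reporter measured by ratiometric fluorescence of a cleavable substrate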
HTR1A agonist = human 5-HT1a receptor agonists, primary screen, cell-based, CHO, Ga15 NFAT-bla reporter; 5-hydroxytryptamine receptor 1A (Homo sapiens), P08908; CHO 5-HT1a Ga15 NFAT-bla reporter, FRET ratio; 0% basal, 100% maximal reference agonist; activation, % at 10 µM; 65,000 compounds, 0.56% hits; AID 567, 2006;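 active = activation above the screen-wide mean activation plus 3 SD, cut at about 19% in these data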;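 also: 0% = DMSO wells and 100% = 5-CT at EC100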
HEK293 NFkB inh = inhibitors of PMA/ionomycin-induced NF-kB reporter, primary screen, antigen receptor NF-kB inhibitor project, cell-based, HEK-293 luciferase reporter, luminescence; inhibition, % at 3 µM; 62,000 compounds, 0.21% hits; HEK-293 NF-kB luciferase reporter; AID 465, 2006;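 active = inhibition above the mean of all tested compounds plus 3 SD, cut at about 40% in these data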;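 also: 0% = stimulated DMSO wells and 100% = 10 µM reference inhibitor 5653914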
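System – HEK-293 cells with stable firefly luciferase reporter driven by four HIV NF-kB elements · Doses – one dose, 3 µM · Schedule – 1 h compound pre-incubation, 16 h PMA/ionomycin at 37 °C · Technique – luminescence from luciferase substrate reagent · Measure – percent inhibition normalized per plate to DMSO and reference-inhibitor controls · Replicates – tested once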
HTR1E agonist = 5-HT1E receptor agonists, primary screen, cell-based, HTS. activation, % at 6 µM. 5-hydroxytryptamine receptor 1E (Homo sapiens), P28566. 65,000 compounds, 0.69% hits. AID 574, 2007. CHO 5-HT1E Ga15 NFAT-bla reporter, FRET; 0% DMSO wells, 100% control agonist wells;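 active = activation above a set limit, the screen-wide mean activation plus 3 SD, cut at about 8.5% in these data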;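 also: 100% = positive control agonist at 1 µM giving full maximal response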
Target sequence (P28566 whole entry, looked up): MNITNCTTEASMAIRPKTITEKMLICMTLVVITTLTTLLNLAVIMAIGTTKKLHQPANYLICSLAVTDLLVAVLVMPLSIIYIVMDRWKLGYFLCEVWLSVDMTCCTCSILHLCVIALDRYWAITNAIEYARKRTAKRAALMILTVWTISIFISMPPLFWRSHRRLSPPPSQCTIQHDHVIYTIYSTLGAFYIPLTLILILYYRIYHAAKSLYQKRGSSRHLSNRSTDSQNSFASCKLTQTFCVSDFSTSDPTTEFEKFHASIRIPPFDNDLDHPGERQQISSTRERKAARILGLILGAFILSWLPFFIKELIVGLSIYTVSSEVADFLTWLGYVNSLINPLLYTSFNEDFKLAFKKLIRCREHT
HTR1E antagonist = 5-HT1E receptor antagonists, primary screen, cell-based, HTS | CHO 5-HT1E Ga15 NFAT-bla reporter, FRET, antagonist | inhibition, % at 6 µM | 65,000 compounds, 0.99% hits | AID 571, 2007;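 active = inhibition above a set limit, the mean inhibition across every tested compound plus 3 SD, cut at about 29% in these data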;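 also: signal is the 460 over 535 nm emission ratio of beta-lactamase substrate; 0% = agonist plus DMSO wells and 100% = wells without agonist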
Jurkat tox 60K = cytotoxicity toward Jurkat T cells, primary screen, cytotoxicity control, cell-based, Jurkat E6.1, 60K MLSMR library. AID 463, 2006. 56,000 compounds, 1.2% hits. Jurkat E6.1 viability, ATP luminescence, 48 h. inhibition, % at 4 µM;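 active = inhibition above the mean inhibition of all tested compounds plus 3 SD, cut at about 28% in these data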
Active calls of the source: *. An excerpt weighted towards active compounds, which were near 3.3% of everything screened.

CC(C)(C)NC(=O)Cn1c(SCC(=O)NC2CCCCC2)nc2ccccc21 was read as 5-HT1A blocker -11, HTR1A agonist -3, HEK293 NFkB inh 11, HTR1E agonist 0, HTR1E antagonist 8 and Jurkat tox 60K 11.
`COC(=O)CNc1nc(C2CC2)nc2c1nnn2Cc1ccccc1Cl` gave 5-HT1A blocker 5, HTR1A agonist -2, HEK293 NFkB inh 4, HTR1E agonist 0, HTR1E antagonist 11 and Jurkat tox 60K 11.
O=c1cc(C23CC4CC(CC(C4)C2)C3)[nH][nH]1 was read as 5-HT1A blocker 20, HTR1A agonist 2, HEK293 NFkB inh 13, HTR1E agonist 2, HTR1E antagonist 0 and Jurkat tox 60K -10.
For Cc1cccc(N2CCN(C(=O)COc3cc(=O)n(C)c4ccccc34)CC2)c1C the results were 5-HT1A blocker -13, HTR1A agonist -2, HEK293 NFkB inh 4, HTR1E agonist 13*, HTR1E antagonist 0 and Jurkat tox 60K 5.
`CCOC(=O)C1CCN(C(=O)Cn2cc(C(=O)C3CC3)c3ccccc32)CC1` gave 5-HT1A blocker 6, HTR1A agonist -2, HEK293 NFkB inh 1, HTR1E agonist 0, HTR1E antagonist 7 and Jurkat tox 60K 15.
Screening Clc1ccc2[nH]c3c(NCC4CCCO4)ncnc3c2c1 (centres undefined) returned 5-HT1A blocker 11, HTR1A agonist 4, HEK293 NFkB inh 8, HTR1E agonist 0, HTR1E antagonist 32* and Jurkat tox 60K 15.
O=C(Nc1nnc(-c2cccs2)o1)c1cccc(F)c1 was read as 5-HT1A blocker -1, HTR1A agonist 0, HEK293 NFkB inh -8, HTR1E agonist 1, HTR1E antagonist -18 and Jurkat tox 60K 75*.
Screening Cc1cccc(Cn2c(NCCO)nc3c2c(=O)n(C)c(=O)n3C)c1 returned 5-HT1A blocker 5, HTR1A agonist -1, HEK293 NFkB inh 10, HTR1E agonist 1, HTR1E antagonist -3 and Jurkat tox 60K 89*.
COc1ccc(-c2nnc3n2N=C(c2cccc(Br)c2)CS3)cc1OC was read as 5-HT1A blocker -7, HTR1A agonist 2, HEK293 NFkB inh 15, HTR1E agonist 0, HTR1E antagonist 19 and Jurkat tox 60K -5.
For CCCCN(C)S(=O)(=O)c1ccc(C(=O)Nc2nnc(-c3cccs3)o2)cc1 the results were 5-HT1A blocker 7, HTR1A agonist 1, HEK293 NFkB inh 14, HTR1E agonist 0, HTR1E antagonist -10 and Jurkat tox 60K 28*.
COc1ccc(CCNS(=O)(=O)c2cccc(C(=O)O)c2)cc1OC was read as 5-HT1A blocker -12, HTR1A agonist -2, HEK293 NFkB inh 18, HTR1E agonist -1, HTR1E antagonist 12 and Jurkat tox 60K -3.
COc1ccccc1C(=O)n1nc(-c2ccccc2)nc1NCc1ccco1 was read as 5-HT1A blocker 44*, HTR1A agonist -2, HEK293 NFkB inh 5, HTR1E agonist -1, HTR1E antagonist 0 and Jurkat tox 60K -3.
`COC(=O)c1ccc(Cl)c(NC(=O)CN(c2ccc3c(c2)OCO3)S(C)(=O)=O)c1` gave 5-HT1A blocker 1, HTR1A agonist -2, HEK293 NFkB inh 1, HTR1E agonist 0, HTR1E antagonist -6 and Jurkat tox 60K 1.
`CCNc1nc(NCC)n2c(SCc3nc4ccccc4c(=O)[nH]3)nnc2n1` gave 5-HT1A blocker 11, HTR1A agonist -3, HEK293 NFkB inh 11, HTR1E agonist -1, HTR1E antagonist 53* and Jurkat tox 60K -2.
COc1cc2c(cc1OC)C1=C(C#N)CN(C3CCCCC3)CN1CC2 was read as 5-HT1A blocker 5, HTR1A agonist 1, HEK293 NFkB inh 10, HTR1E agonist 1, HTR1E antagonist 27 and Jurkat tox 60K 2.
c1cncc(-c2nc3c4ccccc4nc(N4CCC(N5CCCCC5)CC4)n3n2)c1 was read as 5-HT1A blocker -13, HTR1A agonist -1, HEK293 NFkB inh 8, HTR1E agonist -1, HTR1E antagonist -8 and Jurkat tox 60K 1.
CNc1nc2c(c(=O)n(C)c(=O)n2C)n1Cc1ccccc1 was read as 5-HT1A blocker 1, HTR1A agonist -2, HEK293 NFkB inh 14, HTR1E agonist 0, HTR1E antagonist 8 and Jurkat tox 60K 45*.
Cc1cccc2cc(C#N)c(SCC(=O)N3CC(=O)Nc4ccccc43)nc12 was read as 5-HT1A blocker 40, HTR1A agonist -2, HEK293 NFkB inh 30, HTR1E agonist 0, HTR1E antagonist 45* and Jurkat tox 60K 99*.
Screening CCCc1cc(=O)[nH]c(SC(CC)C(=O)Nc2ccccc2C#N)n1 (centres undefined) returned 5-HT1A blocker 7, HTR1A agonist -1, HEK293 NFkB inh 3, HTR1E agonist -2, HTR1E antagonist 11 and Jurkat tox 60K 8.
CCSc1nc2sc3c(c2c(=O)n1C1CCCCC1)CCN(C)C3 was read as HTR1A agonist 5, HTR1E agonist 0 and HTR1E antagonist -4.
O=C(CCn1c(=O)oc2ccccc21)N1CCN(c2ccccc2Cl)CC1 was read as 5-HT1A blocker -3, HTR1A agonist 0, HEK293 NFkB inh 21, HTR1E agonist 0, HTR1E antagonist 0 and Jurkat tox 60K 69*.
`CCc1nnc(NC(=O)CSc2nnc(COc3ccccc3)n2-c2ccc(C)cc2)s1` gave 5-HT1A blocker 2, HTR1A agonist 0, HEK293 NFkB inh 17, HTR1E agonist 0, HTR1E antagonist -6 and Jurkat tox 60K 3.
Screening Cc1ccc(S(=O)(=O)N2CC3(C)CN(S(=O)(=O)c4ccc(C)cc4)CC(C)(C2)C3O)cc1 (centres undefined) returned 5-HT1A blocker -14, HTR1A agonist 3, HEK293 NFkB inh 17, HTR1E agonist 9.9*, HTR1E antagonist 0 and Jurkat tox 60K -4.
For CC(=O)N1CCN(c2ccccc2NC(=O)COc2ccc(Cl)cc2Cl)CC1 the results were 5-HT1A blocker 29, HTR1A agonist 2, HEK293 NFkB inh -2, HTR1E agonist 0, HTR1E antagonist 15 and Jurkat tox 60K 7.
`O=C(c1ccc(Cl)cc1)N1CCCCC(Sc2nnc(-c3ccc4c(c3)OCO4)o2)C1=O` (centres undefined) gave 5-HT1A blocker -12, HTR1A agonist 1, HEK293 NFkB inh 76*, HTR1E agonist -1, HTR1E antagonist 2 and Jurkat tox 60K 2.
Cc1ccc(C)c(N2CCN(C(=O)COc3cc(=O)n(C)c4ccccc34)CC2)c1 was read as 5-HT1A blocker 8, HTR1A agonist -1, HEK293 NFkB inh 8, HTR1E agonist 0, HTR1E antagonist 11 and Jurkat tox 60K 11.
Screening CCOC(=O)C1=C(N)n2c(s/c(=C\c3cccnc3)c2=O)=C(C#N)C1c1cccnc1 (centres undefined) returned 5-HT1A blocker -9, HTR1A agonist 0, HEK293 NFkB inh 14, HTR1E agonist 19*, HTR1E antagonist -7 and Jurkat tox 60K -3.

High-throughput results (PubChem BioAssay)
